Data as given in ChEMBL document CHEMBL3994650, “New 1,4-dihydro[1,8]naphthyridine derivatives as DNA gyrase inhibitors” (Bioorg Med Chem Lett, 2017).
In brackets after ≈: the same amount, converted by molar mass. Activity calls are given as the source filed them. The rule behind the calls is not given here.

Columns and labels:
[1] = Selectivity index, ratio of IC50 for mouse NIH/3T3 cells to MIC90 for Klebsiella pneumoniae ATCC 700603; format: toxicity; details: read-out: Selectivity Index
[2] = Selectivity index, ratio of IC50 for mouse NIH/3T3 cells to MIC90 for Listeria monocytogenes ATCC 7644; format: toxicity; details: read-out: Selectivity Index
Salmonella typhimurium [3] = assay: Mutagenicity in Salmonella typhimurium TA98 assessed as increase in revertant colonies at 0.156 mg/ml in presence of Sprague-Dawley rat liver S9 fraction by Ames test relative to basal level; format: toxicity; details: salmonella enterica subsp. enterica serovar typhimurium
Outline: (§1)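 Ames microplate format assay with strains TA98 and TA100, run with and without S9. Positive wells were counted per condition. The run was valid if positive controls gave more than 25 positive wells and negative controls fewer than 8.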

Salmonella typhimurium [4] = assay: Mutagenicity in Salmonella typhimurium TA100 assessed as increase in revertant colonies at 0.156 mg/ml in presence of Sprague-Dawley rat liver S9 fraction by Ames test relative to basal level; format: toxicity; details: salmonella enterica subsp. enterica serovar typhimurium; outline: as §1
Staphylococcus aureus [5] = assay: Antibacterial activity against Staphylococcus aureus ATCC 25923 incubated after 24 hrs by resazurin dye based broth microdilution assay; format: functional; details: ATCC 25923, 24 h
Escherichia coli [6] = assay: Antibacterial activity against Escherichia coli ATCC 35218 incubated after 24 hrs by resazurin dye based broth microdilution assay; format: functional; details: ATCC 35218, 24 h
Escherichia coli [7] = assay: Antibacterial activity against Escherichia coli ATCC 25922 incubated after 24 hrs by resazurin dye based broth microdilution assay; format: functional; details: ATCC 25922, 24 h
Klebsiella pneumoniae = assay: Antibacterial activity against Klebsiella pneumoniae ATCC 700603 incubated after 24 hrs by resazurin dye based broth microdilution assay; format: functional; details: Klebsiella pneumoniae, 700603, 24 h
Enterococcus faecalis [8] = assay: Antibacterial activity against Enterococcus faecalis ATCC 29212 incubated after 24 hrs by resazurin dye based broth microdilution assay; format: functional; details: ATCC 29212, 24 h
Enterococcus faecalis [9] = assay: Antibacterial activity against Enterococcus faecalis ATCC 51299 incubated after 24 hrs by resazurin dye based broth microdilution assay; format: functional; details: ATCC 51299, 24 h
Listeria monocytogenes = assay: Antibacterial activity against Listeria monocytogenes ATCC 7644 incubated after 24 hrs by resazurin dye based broth microdilution assay; format: functional; details: ATCC 7644, 24 h
Pseudomonas aeruginosa = assay: Antibacterial activity against Pseudomonas aeruginosa ATCC 27853 incubated after 24 hrs by resazurin dye based broth microdilution assay; format: functional; details: ATCC 27853, 24 h
Staphylococcus aureus [10] = assay: Antibacterial activity against Staphylococcus aureus ATCC 25923 assessed as decrease in ATP level at […] ug/ml after 24 hrs by BacTiter-Glo reagent based bioluminescence assay; format: functional
[11] = test system: Escherichia coli ATCC 25922; assay: Inhibition of Escherichia coli DNA gyrase assessed as inhibition of enzyme-mediated supercoiling of relaxed pHOT1 DNA substrate after 30 mins by gel electrophoresis method
Outline: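 E. coli DNA gyrase (1 U) was incubated with relaxed pHOT1 DNA substrate (0.25 µg) for 30 min at 37 °C. Compounds were tested at 15.6, 7.8, 3.9 and 1.95 µg/L. Controls were supercoiled DNA, relaxed DNA, relaxed DNA plus gyrase, and 1% DMSO. Supercoiling was read by agarose gel electrophoresis.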

NIH3T3 = assay: Cytotoxicity against mouse NIH/3T3 cells assessed as reduction in cell proliferation after 24 hrs by MTT assay; format: cell-based; details: NIH3T3, 24 h
[12] = Selectivity index, ratio of IC50 for mouse NIH/3T3 cells to MIC90 for Pseudomonas aeruginosa ATCC 27853; format: toxicity; details: read-out: Selectivity Index
Salmonella typhimurium [13] = assay: Mutagenicity in Salmonella typhimurium TA98 assessed as increase in revertant colonies at 0.3125 mg/ml in presence of Sprague-Dawley rat liver S9 fraction by Ames test relative to basal level; format: toxicity; details: salmonella enterica subsp. enterica serovar typhimurium; outline: as §1
Salmonella typhimurium [14] = assay: Mutagenicity in Salmonella typhimurium TA98 assessed as increase in revertant colonies at 0.625 mg/ml in presence of Sprague-Dawley rat liver S9 fraction by Ames test relative to basal level; format: toxicity; details: salmonella enterica subsp. enterica serovar typhimurium; outline: as §1
Salmonella typhimurium [15] = assay: Mutagenicity in Salmonella typhimurium TA98 assessed as increase in revertant colonies at 1.25 mg/ml in presence of Sprague-Dawley rat liver S9 fraction by Ames test relative to basal level; format: toxicity; details: salmonella enterica subsp. enterica serovar typhimurium; outline: as §1
Salmonella typhimurium [16] = assay: Mutagenicity in Salmonella typhimurium TA98 assessed as increase in revertant colonies at 2.5 mg/ml in presence of Sprague-Dawley rat liver S9 fraction by Ames test relative to basal level; format: toxicity; details: salmonella enterica subsp. enterica serovar typhimurium; outline: as §1
Salmonella typhimurium [17] = assay: Mutagenicity in Salmonella typhimurium TA98 assessed as increase in revertant colonies at 5 mg/ml in presence of Sprague-Dawley rat liver S9 fraction by Ames test relative to basal level; format: toxicity; details: salmonella enterica subsp. enterica serovar typhimurium; outline: as §1
Salmonella typhimurium [18] = assay: Mutagenicity in Salmonella typhimurium TA98 assessed as increase in revertant colonies at 0.156 mg/ml in absence of Sprague-Dawley rat liver S9 fraction by Ames test relative to basal level; format: toxicity; details: salmonella enterica subsp. enterica serovar typhimurium; outline: as §1
Salmonella typhimurium [19] = assay: Mutagenicity in Salmonella typhimurium TA98 assessed as increase in revertant colonies at 0.3125 mg/ml in absence of Sprague-Dawley rat liver S9 fraction by Ames test relative to basal level; format: toxicity; details: salmonella enterica subsp. enterica serovar typhimurium; outline: as §1
Salmonella typhimurium [20] = assay: Mutagenicity in Salmonella typhimurium TA98 assessed as increase in revertant colonies at 0.625 mg/ml in absence of Sprague-Dawley rat liver S9 fraction by Ames test relative to basal level; format: toxicity; details: salmonella enterica subsp. enterica serovar typhimurium; outline: as §1
Salmonella typhimurium [21] = assay: Mutagenicity in Salmonella typhimurium TA98 assessed as increase in revertant colonies at 1.25 mg/ml in absence of Sprague-Dawley rat liver S9 fraction by Ames test relative to basal level; format: toxicity; details: salmonella enterica subsp. enterica serovar typhimurium; outline: as §1
Salmonella typhimurium [22] = assay: Mutagenicity in Salmonella typhimurium TA98 assessed as increase in revertant colonies at 2.5 mg/ml in absence of Sprague-Dawley rat liver S9 fraction by Ames test relative to basal level; format: toxicity; details: salmonella enterica subsp. enterica serovar typhimurium; outline: as §1
Salmonella typhimurium [23] = assay: Mutagenicity in Salmonella typhimurium TA98 assessed as increase in revertant colonies at 5 mg/ml in absence of Sprague-Dawley rat liver S9 fraction by Ames test relative to basal level; format: toxicity; details: salmonella enterica subsp. enterica serovar typhimurium; outline: as §1
Salmonella typhimurium [24] = assay: Mutagenicity in Salmonella typhimurium TA100 assessed as increase in revertant colonies at 0.3125 mg/ml in presence of Sprague-Dawley rat liver S9 fraction by Ames test relative to basal level; format: toxicity; details: salmonella enterica subsp. enterica serovar typhimurium; outline: as §1
Salmonella typhimurium [25] = assay: Mutagenicity in Salmonella typhimurium TA100 assessed as increase in revertant colonies at 0.625 mg/ml in presence of Sprague-Dawley rat liver S9 fraction by Ames test relative to basal level; format: toxicity; details: salmonella enterica subsp. enterica serovar typhimurium; outline: as §1
Salmonella typhimurium [26] = assay: Mutagenicity in Salmonella typhimurium TA100 assessed as increase in revertant colonies at 1.25 mg/ml in presence of Sprague-Dawley rat liver S9 fraction by Ames test relative to basal level; format: toxicity; details: salmonella enterica subsp. enterica serovar typhimurium; outline: as §1
Salmonella typhimurium [27] = assay: Mutagenicity in Salmonella typhimurium TA100 assessed as increase in revertant colonies at 2.5 mg/ml in presence of Sprague-Dawley rat liver S9 fraction by Ames test relative to basal level; format: toxicity; details: salmonella enterica subsp. enterica serovar typhimurium; outline: as §1
Salmonella typhimurium [28] = assay: Mutagenicity in Salmonella typhimurium TA100 assessed as increase in revertant colonies at 5 mg/ml in presence of Sprague-Dawley rat liver S9 fraction by Ames test relative to basal level; format: toxicity; details: salmonella enterica subsp. enterica serovar typhimurium; outline: as §1
Salmonella typhimurium [29] = assay: Mutagenicity in Salmonella typhimurium TA100 assessed as increase in revertant colonies at 0.156 mg/ml in absence of Sprague-Dawley rat liver S9 fraction by Ames test relative to basal level; format: toxicity; details: salmonella enterica subsp. enterica serovar typhimurium; outline: as §1
Salmonella typhimurium [30] = assay: Mutagenicity in Salmonella typhimurium TA100 assessed as increase in revertant colonies at 0.3125 mg/ml in absence of Sprague-Dawley rat liver S9 fraction by Ames test relative to basal level; format: toxicity; details: salmonella enterica subsp. enterica serovar typhimurium; outline: as §1
Salmonella typhimurium [31] = assay: Mutagenicity in Salmonella typhimurium TA100 assessed as increase in revertant colonies at 0.625 mg/ml in absence of Sprague-Dawley rat liver S9 fraction by Ames test relative to basal level; format: toxicity; details: salmonella enterica subsp. enterica serovar typhimurium; outline: as §1
Salmonella typhimurium [32] = assay: Mutagenicity in Salmonella typhimurium TA100 assessed as increase in revertant colonies at 1.25 mg/ml in absence of Sprague-Dawley rat liver S9 fraction by Ames test relative to basal level; format: toxicity; details: salmonella enterica subsp. enterica serovar typhimurium; outline: as §1
Salmonella typhimurium [33] = assay: Mutagenicity in Salmonella typhimurium TA100 assessed as increase in revertant colonies at 2.5 mg/ml in absence of Sprague-Dawley rat liver S9 fraction by Ames test relative to basal level; format: toxicity; details: salmonella enterica subsp. enterica serovar typhimurium; outline: as §1
Salmonella typhimurium [34] = assay: Mutagenicity in Salmonella typhimurium TA100 assessed as increase in revertant colonies at 5 mg/ml in absence of Sprague-Dawley rat liver S9 fraction by Ames test relative to basal level; format: toxicity; details: salmonella enterica subsp. enterica serovar typhimurium; outline: as §1

## CN(C)CCCN1CCN(c2nc3c(cc2F)c(=O)c(C(=O)O)cn3-c2ccc(F)cc2F)CC1
[1]
  selectivity ratio: 54
[2]
  selectivity ratio: 54
Salmonella typhimurium [3]
  fold change (FC): 0
Salmonella typhimurium [4]
  fold change (FC): 0
Staphylococcus aureus [5]
  MIC90: 1.95 µg/mL (≈ 3.98 µM)
Escherichia coli [6]
  MIC90: 1.95 µg/mL (≈ 3.98 µM)
Escherichia coli [7]
  MIC90: 1.95 µg/mL (≈ 3.98 µM)
Klebsiella pneumoniae
  MIC90: 7.8 µg/mL (≈ 15.9 µM)
Enterococcus faecalis [8]
  MIC90: 3.9 µg/mL (≈ 7.97 µM)
Enterococcus faecalis [9]
  MIC90: 3.9 µg/mL (≈ 7.97 µM)
Listeria monocytogenes
  MIC90: 7.8 µg/mL (≈ 15.9 µM)
Pseudomonas aeruginosa
  MIC90: 7.8 µg/mL (≈ 15.9 µM)
Staphylococcus aureus [10]
  Activity: Active
[11]
  inhibition: Dose-dependent effect
NIH3T3
  IC50: 440 µg/mL (≈ 899 µM)
[12]
  selectivity ratio: 54
Salmonella typhimurium [13]
  fold change (FC): 0.11
Salmonella typhimurium [14]
  fold change (FC): 0
Salmonella typhimurium [15]
  fold change (FC): 0
Salmonella typhimurium [16]
  fold change (FC): 0
Salmonella typhimurium [17]
  fold change (FC): 0
Salmonella typhimurium [18]
  fold change (FC): 0
Salmonella typhimurium [19]
  fold change (FC): 0
Salmonella typhimurium [20]
  fold change (FC): 0
Salmonella typhimurium [21]
  fold change (FC): 0
Salmonella typhimurium [22]
  fold change (FC): 0
Salmonella typhimurium [23]
  fold change (FC): 0
Salmonella typhimurium [24]
  fold change (FC): 0
Salmonella typhimurium [25]
  fold change (FC): 0
Salmonella typhimurium [26]
  fold change (FC): 0
Salmonella typhimurium [27]
  fold change (FC): 0
Salmonella typhimurium [28]
  fold change (FC): 0
Salmonella typhimurium [29]
  fold change (FC): 0
Salmonella typhimurium [30]
  fold change (FC): 0
Salmonella typhimurium [31]
  fold change (FC): 0
Salmonella typhimurium [32]
  fold change (FC): 0
Salmonella typhimurium [33]
  fold change (FC): 0
Salmonella typhimurium [34]
  fold change (FC): 0
